In ChEMBL document CHEMBL4376900, “Structure-Activity Relationship of Antischistosomal Ozonide Carboxylic Acids” (J Med Chem, 2020):
≈ marks a conversion by molar mass, not a printed value.

What was measured:
[1] = Partition coefficient, logD of the compound at pH 7.4 by HPLC analysis; type: physicochemical; settings: octanol/water
[2] = Kinetic solubility in pH 6.5 phosphate buffer incubated for 30 mins by nephelometry; type: physicochemical; settings: read-out: Kinetic_solubility
How it was run: (§1)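 DMSO stocks (10 mg/mL) diluted into pH 6.5 phosphate buffer or 0.01 M HCl (about pH 2.0) at 1% final DMSO. After 30 min, a solubility range was determined by nephelometry.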

[3] = Kinetic solubility in pH 2.0 0.01M HCl buffer incubated for 30 mins by nephelometry; type: physicochemical; settings: read-out: Kinetic_solubility; how it was run: as §1
[4] = target: Albumin (Homo sapiens, UniProt P02768); experiment: Protein binding to human albumin by HPLC analysis; type: ADME; settings: isolated protein
Albumin, sequence (P02768 whole entry): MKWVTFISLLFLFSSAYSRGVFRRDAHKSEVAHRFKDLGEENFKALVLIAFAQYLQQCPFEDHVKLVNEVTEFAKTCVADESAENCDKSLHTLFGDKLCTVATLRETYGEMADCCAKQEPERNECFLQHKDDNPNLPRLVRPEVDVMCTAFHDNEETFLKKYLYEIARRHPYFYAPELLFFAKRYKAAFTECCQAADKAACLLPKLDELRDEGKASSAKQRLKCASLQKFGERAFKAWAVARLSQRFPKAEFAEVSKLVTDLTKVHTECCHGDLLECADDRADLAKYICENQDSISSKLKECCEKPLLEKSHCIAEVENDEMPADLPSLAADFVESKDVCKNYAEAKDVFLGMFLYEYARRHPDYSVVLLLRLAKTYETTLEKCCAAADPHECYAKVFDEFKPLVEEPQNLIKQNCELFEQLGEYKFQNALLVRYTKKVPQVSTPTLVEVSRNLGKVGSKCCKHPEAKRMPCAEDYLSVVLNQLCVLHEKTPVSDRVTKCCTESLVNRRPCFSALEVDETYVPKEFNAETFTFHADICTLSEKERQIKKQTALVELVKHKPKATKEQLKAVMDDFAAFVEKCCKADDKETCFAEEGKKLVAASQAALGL
How it was run: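 Binding estimated chromatographically using a gradient HPLC method derived from the Valko approach.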

[5] = system: Schistosoma mansoni; experiment: Antischistosomal activity against Schistosoma mansoni infected in NMRI mouse assessed as reduction in total adult worm burden at 400 mg/kg, po administered as single dose starting on day 49 post-infection and measured at 28 days post treatment relative to control; type: functional; parameters: scale not given: the % may be the effect or the level left
[6] = Intrinsic clearance in human liver microsomes in presence of NADPH-regenerating system incubated over 60 mins; type: ADME, Microsome; settings: read-out: CLH
How it was run: (§2)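 Compounds incubated at 37 °C with liver microsomes at 0.4 mg/mL protein. Reaction started by adding an NADPH-regenerating system and quenched with acetonitrile containing diazepam internal standard at several time points over 60 min. No-NADPH controls were quenched at 2, 30 and 60 min.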

[7] = Intrinsic clearance in mouse liver microsomes in presence of NADPH-regenerating system incubated over 60 mins; type: ADME, Microsome; settings: read-out: CLH; how it was run: as §2
[8] = system: Schistosoma mansoni; experiment: Antischistosomal activity against Schistosoma mansoni infected in mouse assessed as reduction in juvenile worm burden at 200 mg/kg, po administered as single dose relative to control; type: functional; parameters: scale not given: the % may be the effect or the level left
How it was run: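 Female NMRI mice, 4 weeks old, infected subcutaneously with about 100 S. mansoni cercariae. Juvenile-stage treatment was a single oral dose on day 21 post-infection in 7% v/v Tween 80 / 3% v/v ethanol (10 mL/kg). Untreated infected mice (n = 8) served as controls. Necropsy by CO2 21 days post-treatment, with worms picked, sexed and counted.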

[9] = system: HFF; experiment: Cytotoxicity in HFF assessed as reduction in cell viability up to 50 uM incubated for 24 hrs by Alamar blue sye based assay; settings: human
How it was run: (§3)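 Cells maintained in D10 medium were grown to confluence, then exposed to increasing compound concentrations (0–100 μM) for 24 h. Alamar blue (10 mM) was then added for 4 h, and viability was read as fluorescence.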

[10] = system: U2OS; experiment: Cytotoxicity in human U2OS assessed as reduction in cell viability up to 50 uM incubated for 24 hrs by Alamar blue sye based assay; how it was run: as §3
[11] = system: HEK-293T; experiment: Cytotoxicity in human HEK293T assessed as reduction in cell viability up to 50 uM incubated for 24 hrs by Alamar blue sye based assay; how it was run: as §3
[12] = Cytotoxicity in human HC04 assessed as reduction in cell viability up to 50 uM incubated for 24 hrs by Alamar blue sye based assay; how it was run: as §3

Row | SMILES | logD [1] | solubility kinetic at 0.5 h [2] | solubility kinetic at 0.5 h [3] | PPB [4] | Activity [5] | microsomal CLint [6] | microsomal CLint [7] | Activity [8] | Activity [9] | Activity [10] | Activity [11] | Activity [12]
1 | O=C(O)COc1ccc([C@H]2CC[C@]3(CC2)OOC2(O3)C3CC4CC2CC(C3)C4=O)cc1 (some centres undefined) | 1.9 | < 1.6 µg/mL | 50 to 100 µg/mL (≈ 117 to 233 µM) | 97.8% | 24% | – | – | – | – | – | – | –
2 | O=C(O)CCCCOc1ccc([C@H]2CC[C@]3(CC2)OOC2(O3)C3CC4CC(C3)CC2C4)cc1 (some centres undefined) | 4 | < 1.6 µg/mL | < 1.6 µg/mL | > 99.5% | 51% | < 7 µL/min/mg | 13 µL/min/mg | – | – | – | – | –
3 | CS(=O)(=O)O.NC1C2CC3CC1CC(C2)C31OO[C@]2(CC[C@@H](c3ccc(OCC(=O)O)cc3)CC2)O1 (some centres undefined) | 1.4 | 6.3 to 12.5 µg/mL | < 1.6 µg/mL | 94.2% | 30% | 13 µL/min/mg | 8 µL/min/mg | – | – | – | – | –
4 | CCOC(=O)COc1ccc([C@H]2CC[C@]3(CC2)OOC2(O3)C3CC4CC(C3)CC2C4)cc1 (some centres undefined) | > 5.3 | < 1.6 µg/mL | < 0.78 µg/mL | 98.9% | 60% | – | – | – | – | – | – | –
5 | O=C(O)c1ccc([C@H]2CC[C@]3(CC2)OOC2(O3)C3CC4CC(C3)CC2C4)cc1 (some centres undefined) | 3 | < 3.1 µg/mL | < 1.6 µg/mL | 98.8% | – | – | – | 100% | – | – | – | –
6 | O=C(O)COc1ccc([C@H]2CC[C@]3(CC2)OOC2(O3)C3CC4CC(C3)CC2C4)cc1Cl (some centres undefined) | 3.2 | < 3.1 µg/mL | 3.1 to 6.3 µg/mL (≈ 6.91 to 14 µM) | > 99.5% | 84% | < 7 µL/min/mg | 8 µL/min/mg | – | Non-Toxic | Non-Toxic | Non-Toxic | Non-Toxic
7 | O=C(O)c1cc([C@H]2CC[C@]3(CC2)OOC2(O3)C3CC4CC(C3)CC2C4)ccc1O (some centres undefined) | 3 | < 1.6 µg/mL | > 100 µg/mL | – | 36% | 108 µL/min/mg | 20 µL/min/mg | – | – | – | – | –
8 | CS(=O)(=O)O.O=C(O)CNCc1ccc([C@H]2CC[C@]3(CC2)OOC2(O3)C3CC4CC(C3)CC2C4)cc1 (some centres undefined) | 3.3 | < 12.5 µg/mL | < 6.3 µg/mL | 97.6% | 90% | < 7 µL/min/mg | 10 µL/min/mg | – | Non-Toxic | Non-Toxic | Non-Toxic | Non-Toxic
9 | CS(=O)(=O)O.CS(=O)(=O)O.O=C(O)CNCc1ccc([C@H]2CC[C@]3(CC2)OOC2(O3)C3CC4CC2CC(C3)N4)cc1 (some centres undefined) | 1.6 | > 100 µg/mL | 50 to 100 µg/mL | – | 41% | < 7 µL/min/mg | < 7 µL/min/mg | – | – | – | – | –
10 | CC(=O)NC1C2CC3CC1CC(C2)C31OO[C@]2(CC[C@@H](c3ccc(OCC(=O)O)cc3)CC2)O1 (some centres undefined) | 1.8 | 3.1 to 6.3 µg/mL (≈ 6.57 to 13.4 µM) | 12.5 to 25 µg/mL (≈ 26.5 to 53 µM) | 98.2% | 0% | 10 µL/min/mg | < 7 µL/min/mg | – | – | – | – | –
11 | O=C(O)CN1CCC(Oc2ccc([C@H]3CC[C@]4(CC3)OOC3(O4)C4CC5CC(C4)CC3C5)cc2)CC1 (some centres undefined) | – | – | – | – | 75% | < 7 µL/min/mg | < 7 µL/min/mg | – | Non-Toxic | Non-Toxic | Non-Toxic | Non-Toxic
12 | O=C([O-])C1CCN(CCOc2ccc([C@H]3CC[C@]4(CC3)OOC3(O4)C4CC5CC(C4)CC3C5)cc2)CC1.[Na+] (some centres undefined) | 3.8 | 3.1 to 6.3 µg/mL | < 1.6 µg/mL | 98% | 0% | < 7 µL/min/mg | 9 µL/min/mg | – | – | – | – | –
